Assay results as given in ChEMBL document CHEMBL1135644, “Effect of spermine conjugation on the cytotoxicity and cellular transport of acridine” (J Med Chem, 2002).

How the values were obtained:
CHO [1] = test: Cellular uptake of conjugates in CHO cells at a concentration of 1.25 uM (+/-15% SEM); assay type: functional, cell-based; conditions: Cricetulus griseus
How it was run: (§1)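 Conjugates added 24 h after seeding (1 × 10^5 cells/mL, RPMI 1640 with 10% FCS and 2 mM aminoguanidine; proline added for CHO-MG) and left for 24 h. Cells were washed in 0.14 M NaCl, sonicated in 0.2 N HClO4/2 M NaCl and held 16 h at 4 °C. Conjugate in the supernatant was measured by fluorimetry against standards and expressed per mg protein (Folin). Mean of three determinations (±15%).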

CHO [2] = test: Cellular uptake of conjugates in CHO cells at a concentration of 10 uM (+/-15% SEM); assay type: functional, cell-based; conditions: Cricetulus griseus; how it was run: as §1
CHO-MG [3] = test: In vitro 50% cell growth inhibition by the compound in CHO-MG cells; assay type: functional, cell-based; conditions: Cricetulus griseus
How it was run: (§2)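 CHO or CHO-MG cells were trypsinized and plated singly at 2 × 10^3 cells/mL in RPMI 1640/10% FCS with 2 mM aminoguanidine (proline for CHO-MG). Conjugates were added after overnight incubation, with 48 h exposure. Growth was read by MTT formazan absorbance at 540 nm relative to untreated controls. The value is the concentration giving 25% or 50% growth inhibition.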

CHO-MG [4] = test: Cellular uptake of conjugates in CHO-MG cells at a concentration of 10 uM (+/-15% SEM); assay type: functional, cell-based; conditions: Cricetulus griseus; how it was run: as §1
L1210 [5] = test: In vitro 50% cell growth inhibition by the compound in L1210 cells; assay type: functional, cell-based; conditions: Mus musculus
How it was run: (§3)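 L1210 cells were seeded at 5 × 10^4 cells/mL with conjugate added at seeding, in medium with 2 mM aminoguanidine, for 48 h exposure. Growth was measured by MTT absorbance at 540 nm relative to untreated controls.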

L1210 [6] = test: In vitro 50% cell growth inhibition by the compound in L1210 cells with 5 mM DFMO addition; assay type: functional, cell-based; conditions: Mus musculus
How it was run: (§4)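 L1210 cells were seeded at 5 × 10^4 cells/mL, and conjugate plus 5 mM DFMO were added at seeding with 2 mM aminoguanidine present. After 48 h, growth was read by MTT at 540 nm relative to DFMO-only controls.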

L1210 [7] = test: In vitro 25% cell growth inhibition by the compound in L1210 cells; assay type: functional; conditions: Mus musculus; how it was run: as §3
L1210 [8] = test: In vitro 25% cell growth inhibition by the compound in L1210 cells with 5 mM DFMO addition; assay type: functional; conditions: Mus musculus; how it was run: as §4
L1210 [9] = test: Inhibition of [14C]SPD uptake by the compound in 5 min initial rate transport assay in L1210 cells; assay type: functional, cell-based, Mus musculus
L1210 [10] = test: Cellular uptake of conjugates in L1210 cells (control) at a concentration of 10 uM (+/-15% SEM); assay type: functional, cell-based; conditions: Mus musculus
How it was run: (§5)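 L1210 cells were seeded at 2 × 10^5 cells/mL with conjugate added at seeding, in medium containing 2 mM aminoguanidine, and cultured 24 h. Washed cells were extracted in 0.2 N HClO4/2 M NaCl for 16 h at 4 °C. Intracellular conjugate was quantified by fluorimetry and expressed as nmol/mg protein. Mean of three determinations (±15%).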

L1210 [11] = test: Cellular uptake of conjugates in L1210 cells pretreated with 5 mM DFMO at a concentration of 10 uM (+/-15% SEM); assay type: functional, cell-based; conditions: Mus musculus
How it was run: (§6)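 L1210 cells were seeded at 10^5 cells/mL in medium with 5 mM DFMO, and conjugates were added 24 h later. Cells were harvested after a further 24 h, extracted in 0.2 N HClO4/2 M NaCl and assayed by fluorimetry, expressed per mg protein. Mean of three determinations (±15%).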

Nucleic Acid = test: Drug concentration required to produce 50% inhibition of fluorescence bound ethidium to CT-DNA (1.26:1) (+/-SEM 5%); assay type: functional; conditions: Bos taurus
How it was run: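 Ethidium displacement: 1 μM CT-DNA with 1.26 μM ethidium bromide; conjugate stock added serially. Fluorescence was read at excitation 546 nm and emission 595 nm. The value is the conjugate concentration cutting DNA-bound ethidium fluorescence by 50%. Mean of three determinations (±5%).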

CHO-MG [12] = test: Cellular uptake of conjugates in CHO-MG cells at a concentration of 1.25 uM (+/-15% SEM); assay type: functional, cell-based; how it was run: as §1
[13] = Ratio of cellular uptake in CHO cells to that of CHO-MG cells at 1.25 uM; assay type: functional
[14] = Ratio of cellular uptake in CHO cells to that of CHO-MG cells at 10 uM; assay type: functional
CHO [15] = test: In vitro 50% cell growth inhibition by the compound in CHO cells; assay type: functional, cell-based; conditions: Cricetulus griseus; how it was run: as §2
CHO [16] = test: Cellular uptake of conjugates in CHO cells at a concentration of 0.5 uM (+/-15% SEM); assay type: functional, cell-based; conditions: Cricetulus griseus; how it was run: as §1
CHO-MG [17] = test: In vitro 25% cell growth inhibition by the compound in CHO-MG cells; assay type: functional, Cricetulus griseus; conditions: Cricetulus griseus, CHO-MG; read-out: IC25; how it was run: as §2
CHO-MG [18] = test: In vitro 25% cell growth inhibition by the compound in CHO-MG cells with 5 mM DFMO addition; assay type: functional; conditions: Cricetulus griseus
How it was run: (§7)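 CHO or CHO-MG cells were plated at 2 × 10^3 cells/mL and incubated overnight. Conjugates and 5 mM DFMO were then added together, with 2 mM aminoguanidine present, for 48 h. MTT absorbance at 540 nm was expressed relative to DFMO-treated controls. The value is the concentration inhibiting growth 25% or 50%.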

CHO-MG [19] = test: In vitro 50% cell growth inhibition by the compound in CHO-MG cells with 5 mM DFMO addition; assay type: functional, cell-based; conditions: Cricetulus griseus; how it was run: as §7
CHO-MG [20] = test: Cellular uptake of conjugates in CHO-MG cells at a concentration of 0.5 uM (+/-15% SEM); assay type: functional, cell-based; conditions: Cricetulus griseus; how it was run: as §1
CHO [21] = test: In vitro 50% cell growth inhibition by the co mpound in CHO cells with 5 mM DFMO addition; assay type: functional, cell-based; conditions: Cricetulus griseus; how it was run: as §7
CHO [22] = test: In vitro 25% cell growth inhibition by the compound in CHO cells; assay type: functional; conditions: Cricetulus griseus; how it was run: as §2
CHO [23] = test: In vitro 25% cell growth inhibition by the compound in CHO cells with 5 mM DFMO addition; assay type: functional; conditions: Cricetulus griseus; how it was run: as §7
L1210 [24] = test: Cellular uptake of conjugates in L1210 cells (control) at a concentration of 0.5 uM (+/-15% SEM); assay type: functional, cell-based; conditions: Mus musculus; how it was run: as §5
L1210 [25] = test: Cellular uptake of conjugates in L1210 cells (control) at a concentration of 1 uM (+/-15% SEM); assay type: functional, cell-based; conditions: Mus musculus; how it was run: as §5
L1210 [26] = test: Cellular uptake of conjugates in L1210 cells (control) at a concentration of 2 uM (+/-15% SEM); assay type: functional, cell-based; conditions: Mus musculus; how it was run: as §5
L1210 [27] = test: Cellular uptake of conjugates in L1210 cells in presence of 500 uM SPD at a concentration of 0.5 uM (+/-15% SEM); assay type: functional, cell-based; conditions: Mus musculus
How it was run: (§8)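 Same as the L1210 uptake assay: seeded at 2 × 10^5 cells/mL, conjugate plus 500 μM spermidine added together at seeding, 24 h exposure. Extraction in HClO4/NaCl, fluorimetric quantitation, normalized to protein. Mean of three determinations (±15%).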

L1210 [28] = test: Cellular uptake of conjugates in L1210 cells in presence of 500 uM SPD at a concentration of 1 uM (+/-15% SEM); assay type: functional, cell-based; conditions: Mus musculus; how it was run: as §8
L1210 [29] = test: Cellular uptake of conjugates in L1210 cells in presence of 500 uM SPD at a concentration of 2 uM (+/-15% SEM); assay type: functional, cell-based; conditions: Mus musculus; how it was run: as §8
L1210 [30] = test: Cellular uptake of conjugates in L1210 cells pretreated with 5 mM DFMO at a concentration of 0.5 uM (+/-15% SEM); assay type: functional, cell-based; conditions: Mus musculus; how it was run: as §6
L1210 [31] = test: Cellular uptake of conjugates in L1210 cells pretreated with 5 mM DFMO at a concentration of 1 uM (+/-15% SEM); assay type: functional, cell-based; conditions: Mus musculus; how it was run: as §6
L1210 [32] = test: Cellular uptake of conjugates in L1210 cells pretreated with 5 mM DFMO at a concentration of 2 uM (+/-15% SEM); assay type: functional, cell-based; conditions: Mus musculus; how it was run: as §6
[33] = Ratio of cellular uptake in CHO cells to that of CHO-MG cells.; assay type: functional

Work on `Cl.NCCCNCCCCNCCCNCCCCNC(=O)c1c2ccccc2nc2ccccc12` yielded an Uptake (nM (mg of protein)-1) (CHO [1]) of 0.018, an Uptake (nM (mg of protein)-1) (CHO [2]) of 0.183 and an IC50 (CHO-MG [3]) of 21000 nM. For the same compound, the Uptake (nM (mg of protein)-1) (CHO-MG [4]) was 0.172, the IC50 (L1210 [5]) was 18000 nM and the IC50 (L1210 [6]) was 2200 nM. It also gave an IC25 (L1210 [7]) of 10000 nM, an IC25 (L1210 [8]) of 160 nM and a Ki (L1210 [9]) of 83 nM. It also gave an Uptake (nM (mg of protein)-1) (L1210 [10]) of 0.561, an Uptake (nM (mg of protein)-1) (L1210 [11]) of 0.85 and a Concentration for 50% ethidium displacement from DNA (C50) (Nucleic Acid) of 120 nM. The Uptake (nM (mg of protein)-1) (CHO-MG [12]) was 0.013, the Ratio [13] was 1.4 and the Ratio [14] was 1.1. For the same compound, the IC50 (CHO [15]) was 17000 nM.
In the case of `Cl.NCCCNCCCCNCCCNCCCNc1c2ccccc2nc2ccccc12`, the Uptake (nM (mg of protein)-1) (CHO [16]) is reported as 0.167, the IC25 (CHO-MG [17]) is reported as 1800 nM and the IC25 (CHO-MG [18]) is reported as 2500 nM. It also gave an IC50 (CHO-MG [3]) of 6100 nM, an IC50 (CHO-MG [19]) of 7300 nM and an Uptake (nM (mg of protein)-1) (CHO-MG [20]) of 0.054. The IC50 (CHO [21]) was 1300 nM, the IC25 (CHO [22]) was 900 nM and the IC25 (CHO [23]) was 320 nM. The IC50 (L1210 [5]) was 2800 nM, the IC50 (L1210 [6]) was 900 nM and the IC25 (L1210 [7]) was 1400 nM. For the same compound, the IC25 (L1210 [8]) was 140 nM, the Ki (L1210 [9]) was 129 nM and the Uptake (nM (mg of protein)-1) (L1210 [24]) was 0.186. It also gave an Uptake (nM (mg of protein)-1) (L1210 [25]) of 0.307, an Uptake (nM (mg of protein)-1) (L1210 [26]) of 0.717 and an Uptake (nM (mg of protein)-1) (L1210 [27]) of 0.053. It also gave an Uptake (nM (mg of protein)-1) (L1210 [28]) of 0.188, an Uptake (nM (mg of protein)-1) (L1210 [29]) of 0.553 and an Uptake (nM (mg of protein)-1) (L1210 [30]) of 0.496. It also gave an Uptake (nM (mg of protein)-1) (L1210 [31]) of 0.728, an Uptake (nM (mg of protein)-1) (L1210 [32]) of 1.58 and a Concentration for 50% ethidium displacement from DNA (C50) (Nucleic Acid) of 110 nM. The Ratio [33] was 3.1 and the IC50 (CHO [15]) was 2300 nM.
